Activity calls are given as the source filed them. No cut-off for these calls is given here.
Columns and labels:
[1] = Antioxidant activity assessed as half life of DPPH radical scavenging activity at 500 uM for 180 mins measured every 30 mins relative to control; assay type: functional
Summary of the method: (§1)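 Test compounds mixed with 0.3 mM DPPH in ethanol; single-point screen at 1 mM, time course at final 500 µM. Absorbance at 518 nm read every 30 min over 180 min. Positive controls were BHT (final 500 µM) and diphenyl diselenide (final 2 mM); t1/2 is the time to scavenge 50% of DPPH. DMSO vehicle; three independent experiments.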

[2] = Cytotoxicity against CHOK1 cells assessed as inhibition of cell growth at 12.5 uM after 24 hrs by MTT assay relative to control; assay type: cell-based, Cricetulus griseus; conditions: chinese hamster, CHO-K1 cells
Summary of the method: (§2)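 CHO-K1 cells exposed to 0.4–50 µM for 24 and 48 h, then MTT reduction assay. Growth inhibition relative to control; IC50 by nonlinear regression; three independent experiments.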

CHO-K1 [3] = assay: Cytotoxicity against CHOK1 cells assessed as inhibition of cell growth at 0.4 uM to 50 uM after 24 hrs by MTT assay; assay type: cell-based, Cricetulus griseus; conditions: chinese hamster, cho-k1, 24 h; summary of the method: as §2
5637 [4] = assay: Antiproliferative activity against human 5637 cells assessed as inhibition of cell growth at 0.4 uM to 50 uM after 24 hrs by MTT assay; assay type: functional, cell-based
Summary of the method: (§3)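 Human bladder carcinoma 5637 cells, grown in DMEM with 10% FBS at 37 °C under 5% CO2, were seeded at 2 × 10^4 cells/well and cultured 24 h. Medium was then replaced with compound in DMEM/FBS, DMSO ≤0.5%, for 24 or 48 h. MTT was added for 3 h, formazan dissolved in DMSO, and OD read at 492 nm. Inhibition % = [1 − Abs treated/Abs control] × 100; three independent experiments.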

CHO-K1 [5] = assay: Cytotoxicity against CHOK1 cells assessed as inhibition of cell growth at 0.4 uM to 50 uM after 48 hrs by MTT assay; assay type: cell-based, Cricetulus griseus; conditions: chinese hamster, cho-k1, 48 h; summary of the method: as §2
5637 [6] = assay: Antiproliferative activity against human 5637 cells assessed as inhibition of cell growth at 0.4 uM to 50 uM after 48 hrs by MTT assay; assay type: functional, cell-based; summary of the method: as §3
[7] = Antioxidant activity assessed as inhibition of Fe(II)-induced lipid peroxidation at 200 uM after 30 mins by TBARS assay; assay type: functional
Summary of the method: (§4)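 Lipid peroxidation system: phosphatidylcholine 0.4 mg, FeSO4 55 µM, Tris-HCl pH 7.4 and compound (final 0–200 µM), 30 min at 37 °C. Then acetic acid buffer pH 3.4 plus 0.22% thiobarbituric acid, 1 h at 100 °C, n-butanol extraction of pink chromogen. IC50 from concentration curves; α-tocopherol and diphenyl diselenide as references; three independent experiments.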

[8] = Antioxidant activity assessed as GPx-like activity to decompose hydrogen peroxide at 450 uM measured for 20 mins by spectrophotometer method; assay type: functional
Summary of the method: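 GPx-mimic assay with thiophenol replacing glutathione. Ethanol, thiophenol 2.5 mM and compound (final 0–450 µM; t1/2 also taken at 55 µM) or DMSO blank, started with H2O2 2.3 mM. […] followed at 305 nm for 20 min. Ebselen and diphenyl diselenide at 55 µM as references; three independent experiments.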

[9] = Antioxidant activity assessed as inhibition of Fe(II)-induced lipid peroxidation after 30 mins by TBARS assay; assay type: functional; summary of the method: as §4
[10] = Antioxidant activity assessed as half life of GPx-like activity to decompose hydrogen peroxide at 55 uM measured for 20 mins by spectrophotometer method
[11] = Cytotoxicity against human leukocytes assessed as reduction in cell viability at 1 mM after 3 hrs by Trypan blue exclusion assay; conditions: 1000 µM
5637 [12] = assay: Cell cycle arrest in human 5637 cells assessed as accumulation at S-phase at 12.5 uM after 24 hrs by propidium-iodide staining based flow cytometry; assay type: functional
Summary of the method: (§5)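 5637 cells treated 24 h at 12.5 µM alongside untreated controls. DNA content measured by propidium iodide staining and flow cytometry. Triplicate treatments; analysis by two-way ANOVA with t-tests, p < 0.05.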

5637 [13] = assay: cells; conditions: Homo sapiens, 5637, 24 h
[14] = Toxicity in Swiss mouse assessed as effect on alkaline phosphatase activity at 100 umol/kg, sc administration and measured for 7 days; assay type: organism-based; conditions: in vivo, 168 h
Summary of the method: (§6)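 Adult male Swiss mice (25–30 g), n = 4 per group, given a single subcutaneous dose of 100 µmol/kg or DMSO 1 mL/kg. Monitored by closed-circuit TV for 168 h, with body weight, food and water intake recorded daily. Killed by decapitation at day 7; blood urea, creatinine, AST, ALT and alkaline phosphatase measured.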

[15] = Antioxidant activity assessed as DPPH radical scavenging activity at 1 mM for 180 mins measured every 30 mins relative to control; assay type: functional; summary of the method: as §1
[16] = Toxicity in Swiss mouse assessed as urea level in plasma at 100 umol/kg, sc administration and measured for 7 days; assay type: organism-based; conditions: in vivo, 168 h; summary of the method: as §6
5637 [17] = assay: Antiproliferative activity against human 5637 cells assessed as inhibition of cell growth at 0.4 uM to 50 uM by MTT assay; assay type: functional, cell-based; conditions: TDE = time-dependent effect
Summary of the method: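 5637 bladder carcinoma cells in DMEM/10% FBS at 37 °C, 5% CO2, log phase, seeded 2 × 10^4 per well for 24 h. Compound exposure 0.4–50 µM for 24 or 48 h, DMSO ≤0.5%. MTT (5 mg/mL in PBS) 3 h at 37 °C, formazan dissolved in DMSO, read at 492 nm. Inhibition % = [1 − Abs treated/Abs control] × 100; IC50 by nonlinear regression; three independent experiments.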

[18] = Cytotoxicity against human leukocytes assessed as reduction in cell viability at 100 uM after 3 hrs by Trypan blue exclusion assay
Summary of the method: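 Leukocytes isolated from heparinized venous blood of healthy donors, 2 × 10^6/mL. Incubated 3 h in Hank's buffer with 10% human plasma containing DMSO (0.5%), compounds (100 µM) or t-butyl hydroperoxide (1 mM) as positive control. Three independent experiments.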

[19] = Toxicity in Swiss mouse assessed as survival rate at 100 umol/kg, sc administration and measured for 7 days; assay type: organism-based; conditions: in vivo, 168 h; summary of the method: as §6
5637 [20] = assay: cells; conditions: Homo sapiens, 5637, 48 h
[21] = Toxicity in Swiss mouse assessed as effect on alanine aminotransferase level at 100 umol/kg, sc administration and measured for 7 days; assay type: organism-based; conditions: in vivo, 168 h; summary of the method: as §6
CHO-K1 [22] = assay: Cytotoxicity against CHOK1 cells assessed as inhibition of cell growth after 24 hrs by MTT assay relative to control; assay type: cell-based; conditions: Cricetulus griseus, CHO-K1, 24 h; summary of the method: as §2
[23] = Toxicity in Swiss mouse assessed as creatinine level in plasma at 100 umol/kg, sc administration and measured for 7 days; assay type: organism-based; conditions: in vivo, 168 h; summary of the method: as §6
[24] = Toxicity in Swiss mouse assessed as increase in aspartate aminotransferase level in plasma at 100 umol/kg, sc administration and measured for 7 days; assay type: organism-based; conditions: in vivo, 168 h; summary of the method: as §6
CHO-K1 [25] = assay: Cytotoxicity against CHOK1 cells assessed as inhibition of cell growth after 48 hrs by MTT assay relative to control; assay type: cell-based; conditions: Cricetulus griseus, CHO-K1, 48 h; summary of the method: as §2
5637 [26] = assay: Cell cycle arrest in human 5637 cells assessed as accumulation at G2/M phase at 12.5 uM after 24 hrs by propidium-iodide staining based flow cytometry; assay type: functional; summary of the method: as §5

**Q.** Which T1/2 [1] does the source give for `Cc1cc(C(C)(C)C)c(O)c(C(C)(C)C)c1` here?
**A.** 20.7 min

**Q.** Which inhibition at 24 h, 12.5 µM [2] does the source give for `CCCCCCC[Te]c1ccccc1` here?
**A.** 50%

**Q.** For `O=C(O)CCCC[C@@H]1SC[C@@H]2NC(=O)N[C@@H]21` [BIOTIN], which Activity (CHO-K1 [3]) is on record?
**A.** Non-Toxic

**Q.** What about the inhibition 5637 [4] of the same compound?
**A.** inactive

**Q.** What about the Activity (CHO-K1 [5]) of the same compound?
**A.** Non-Toxic

**Q.** What about the inhibition 5637 [6] of the same compound?
**A.** inactive

**Q.** For `c1ccc([Se][Se]c2ccccc2)cc1`, which T1/2 [1] is on record?
**A.** > 180 min

**Q.** And the inhibition [7]?
**A.** Active

**Q.** What about the Activity [8] of the same compound?
**A.** Active

**Q.** What about the IC50 [9] of the same compound?
**A.** 248 µM

**Q.** What about the T1/2 [10] of the same compound?
**A.** 120 min

**Q.** Which inhibition 5637 [4] does the source give for `COc1ccc([Se]CCCCOC(=O)CCCC[C@@H]2SC[C@@H]3NC(=O)N[C@@H]32)cc1` here?
**A.** inactive

**Q.** What about the inhibition 5637 [6] of the same compound?
**A.** inactive

**Q.** For `O=c1c2ccccc2[se]n1-c1ccccc1`, which T1/2 [10] is on record?
**A.** 56 min

**Q.** For `Cc1ccc([Se]CCCCOC(=O)CCCC[C@@H]2SC[C@@H]3NC(=O)N[C@@H]32)cc1`, which inhibition 5637 [4] is on record?
**A.** inactive

**Q.** What about the inhibition 5637 [6] of the same compound?
**A.** inactive

**Q.** With `Cc1c(C)c2c(c(C)c1O)CC[C@@](C)(CCC[C@H](C)CCC[C@H](C)CCCC(C)C)O2` [ALPHA-TOCOPHEROL] as the compound, how does the inhibition [7] read?
**A.** Active

**Q.** And the IC50 [9]?
**A.** 60.3 µM

**Q.** With `CC(C)(C)OO` [TERT-BUTYL HYDROPEROXIDE] as the compound, how does the Activity [11] read?
**A.** Toxic

**Q.** With `O=C1N[C@H]2[C@H](CS[C@H]2CCCCC(=O)OCCCC[Se]c2ccc(Cl)cc2)N1` as the compound, how does the inhibition 5637 [4] read?
**A.** inactive

**Q.** And the inhibition 5637 [6]?
**A.** inactive

**Q.** For `O=C1N[C@H]2[C@H](CS[C@H]2CCCCC(=O)OCCCC[Te]c2ccccc2)N1`, which T1/2 [1] is on record?
**A.** 18 min

**Q.** What about the Activity 5637 [12] of the same compound?
**A.** Active

**Q.** And the IC50 5637 [13]?
**A.** 5.8 µM

**Q.** What about the Activity [14] of the same compound?
**A.** Non-Toxic

**Q.** And the Activity [15]?
**A.** 50%

**Q.** And the inhibition [7]?
**A.** Active

**Q.** And the Activity [16]?
**A.** Non-Toxic

**Q.** And the inhibition 5637 [17]?
**A.** Tde

**Q.** What about the Activity [18] of the same compound?
**A.** Non-Toxic

**Q.** And the Activity [8]?
**A.** Active

**Q.** And the Activity [19]?
**A.** Non-Toxic

**Q.** And the IC50 [9]?
**A.** 5 µM

**Q.** What about the IC50 5637 [20] of the same compound?
**A.** 4.73 µM

**Q.** What about the T1/2 [10] of the same compound?
**A.** 15.8 min

**Q.** What about the Activity [21] of the same compound?
**A.** Non-Toxic

**Q.** And the IC50 (CHO-K1 [22])?
**A.** 70 µM

**Q.** And the Activity [23]?
**A.** Non-Toxic

**Q.** What about the Activity [24] of the same compound?
**A.** Toxic

**Q.** What about the IC50 (CHO-K1 [25]) of the same compound?
**A.** 34.2 µM

**Q.** With `O=C1N[C@H]2[C@H](CS[C@H]2CCCCC(=O)OCCCC[Se]c2ccccc2)N1` as the compound, how does the inhibition 5637 [4] read?
**A.** inactive

**Q.** What about the inhibition 5637 [6] of the same compound?
**A.** inactive

**Q.** With `O=C1N[C@H]2[C@H](CS[C@H]2CCCCC(=O)OCCCCC[Te]c2ccccc2)N1` as the compound, how does the T1/2 [1] read?
**A.** 23 min

**Q.** What about the IC50 5637 [13] of the same compound?
**A.** 7.63 µM

**Q.** And the Activity [15]?
**A.** 50%

**Q.** What about the inhibition [7] of the same compound?
**A.** Active

**Q.** And the inhibition 5637 [17]?
**A.** Tde

**Q.** What about the Activity 5637 [26] of the same compound?
**A.** Active

**Q.** What about the Activity [18] of the same compound?
**A.** Non-Toxic

**Q.** What about the Activity [8] of the same compound?
**A.** Active

**Q.** What about the IC50 [9] of the same compound?
**A.** 1.33 µM

**Q.** And the IC50 5637 [20]?
**A.** 6.71 µM

**Q.** What about the T1/2 [10] of the same compound?
**A.** 38.9 min

Source: ChEMBL document CHEMBL4619720, “Synthesis and biological evaluation of new antioxidant and antiproliferative chalcogenobiotin derivatives for bladder carcinoma treatment” (Bioorg Med Chem, 2020)
